From ChEMBL document CHEMBL1687861, “Comazaphilones A-F, azaphilone derivatives from the marine sediment-derived fungus Penicillium commune QSD-17” (J Nat Prod, 2011) come the findings set out here.

A word on the MIC: it is the smallest concentration in the dilution series that meets the test's criterion for growth inhibition. Lower therefore signals a more susceptible organism. For orientation: IC50 means the concentration that gives 50% inhibition. Low values mean greater potency in that assay, high ones weaker potency in that assay.

Assay [1] relates to Staphylococcus aureus. In words: Antimicrobial activity against methicillin-resistant Staphylococcus aureus after 18 hrs by broth microdilution method. It is filed as functional. The method, boiled down: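 Broth microdilution MIC. Inoculum 5 × 10^5 cfu/mL. Concentration range 1024-1 μg/mL. Plates incubated 18 h at 35 °C in ambient air. The MIC was read at the end of incubation.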
In general terms: Broth dilution looks for growth in wells or tubes with falling amounts of substance.

Assay [2] has as its system Pseudomonas aeruginosa. In words: Antimicrobial activity against Pseudomonas aeruginosa after 18 hrs by broth microdilution method. It is filed as functional. The method, boiled down: (§1)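 Broth microdilution MIC; inoculum 5 × 10^5 cfu/mL; compounds tested over 1024-1 μg/mL; plates incubated 18 h at 35 °C in ambient air; MIC taken as the read-out after incubation.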
Assay [3] has as its system Pseudomonas fluorescens. Kind of assay: Antimicrobial activity against Pseudomonas fluorescens after 18 hrs by broth microdilution method. The class given is functional. An outline of the steps:
as §1

Assay [4] deals with Bacillus subtilis. In words: Antimicrobial activity against Bacillus subtilis after 18 hrs by broth microdilution method. The class given is functional. The method, boiled down:
as §1

For assay [5], the system named is Candida albicans. In words: Antimicrobial activity against Candida albicans after 18 hrs by broth microdilution method. It is filed as functional. The method, boiled down: as §1
Assay [6] concerns SW1990. Kind of assay: Cytotoxicity against human SW1990 cells. It is filed as functional, cell-based.
Assay [7] has as its system DU-145. In words: Cytotoxicity against human DU145 cells. It is filed as functional, cell-based.
The test system of assay [8] is HepG2. In words: Cytotoxicity against human HepG2 cells. It is filed as functional, cell-based.
The subject of assay [9] is HeLa. Kind of assay: Cytotoxicity against human HeLa cells. The class given is functional, cell-based.
Assay [10] concerns MCF7. Kind of assay: Cytotoxicity against human MCF7 cells. The class given is functional, cell-based.
Assay [11] concerns NCI-H460. In words: Cytotoxicity against human NCI-H460 cells. The class given is functional, cell-based.
Assay [12] relates to SMMC-7721. In words: Cytotoxicity against human SMMC7721 cells. The class given is functional, cell-based.

Values after ≈ are worked out from the molar mass of the structure shown. Active and inactive are the calls of the source.

In the case of `CCCC1=CC2=C(CO1)C(=O)[C@](C)(O)[C@H](OC(=O)c1c(C)cc(O)c(O)c1OC)C2` [COMAZAPHILONE F], the MIC was 128 µg/mL (≈ 306 µM) in assay [1]; above 256 µg/mL in [2]; 64 µg/mL (≈ 153 µM) in [3]; 128 µg/mL (≈ 306 µM) in [4]; above 256 µg/mL in assay [5]. The same molecule came in with an IC50 in assay [6] of 53 µM.

Turning to `O=c1[nH]cc(F)c(=O)[nH]1` [FLUOROURACIL], the IC50 in assay [6] was determined as 120 µM.

`C/C=C/C1=CC2=C(CO1)C(=O)[C@](C)(OC(=O)c1c(C)cc(O)c(O)c1OC)[C@H](O)C2` [COMAZAPHILONE C]: the MIC in [1] was 16 µg/mL (≈ 38.4 µM); in assay [2], above 256 µg/mL; in assay [3] it was 64 µg/mL (≈ 154 µM); in [4], 32 µg/mL (≈ 76.8 µM); in assay [5], above 256 µg/mL. Besides, the outcome in assay [7], in assay [8], in assay [9], in [10], in assay [11] and in assay [12] was inactive.

As for `CCCC1=CC2=C(CO1)C(=O)[C@](C)(OC(=O)c1c(C)cc(O)c(O)c1OC)[C@H](O)C2` [COMAZAPHILONE B], the MIC in assay [1] is 128 µg/mL (≈ 306 µM); in assay [2], above 256 µg/mL; in assay [3] it was 128 µg/mL (≈ 306 µM); in assay [4] it was 64 µg/mL (≈ 153 µM); in assay [5], above 256 µg/mL. Also, the result in assay [7], in assay [8], in assay [9], in assay [10], in assay [11] and in assay [12] was inactive.

As for `C/C=C/C1=CC2=C(CO1)C(=O)[C@](C)(O)[C@H](OC(=O)c1c(C)cc(O)c(O)c1OC)C2` [COMAZAPHILONE E], the MIC in [1] is above 256 µg/mL; in assay [2] it was above 256 µg/mL; in assay [3] it was 32 µg/mL (≈ 76.8 µM); in assay [4], 16 µg/mL (≈ 38.4 µM); in assay [5] it was above 256 µg/mL. Half-maximal inhibition in assay [6] (IC50) was put at 26 µM.

NYSTATIN returned an MIC in assay [5] of 2 µM. This counts as single-digit micromolar.

For the molecule `CC1(C)S[C@@H]2[C@H](NC(=O)[C@H](N)c3ccccc3)C(=O)N2[C@H]1C(=O)O` [AMPICILLIN], the MIC came out at 8 µg/mL (≈ 22.9 µM) in assay [1], 2 µg/mL (≈ 5.72 µM) in [2], 4 µg/mL (≈ 11.4 µM) in assay [3] and 4 µg/mL (≈ 11.4 µM) in assay [4].

As to `C/C=C/C1=CC2=C(CO1)C(=O)[C@](C)(O)[C@H](OC(=O)c1c(C)cc(O)cc1O)C2` [COMAZAPHILONE D], the MIC was 32 µg/mL (≈ 82.8 µM) in [1]; above 256 µg/mL in [2]; 16 µg/mL (≈ 41.4 µM) in assay [3]; above 256 µg/mL in assay [4]; above 256 µg/mL in assay [5]. The same molecule returned an IC50 in assay [6] of 51 µM.

In the case of `CCCC1=CC2=C(CO1)C(=O)[C@](C)(OC(=O)c1c(C)cc(O)cc1OC)[C@H](O)C2` [COMAZAPHILONE A], the MIC in assay [1], in assay [2], in assay [3], in assay [4] and in assay [5] was above 256 µg/mL in each case. Further, the outcome in assay [7], in [8], in assay [9], in assay [10], in [11] and in assay [12] was inactive.
